According to ChEMBL document CHEMBL1144286, “Parallel synthesis of pteridine derivatives as potent inhibitors for hepatitis C virus NS5B RNA-dependent RNA polymerase” (Bioorg Med Chem Lett, 2005):

target: RNA-directed RNA polymerase (Hepacivirus hominis, UniProt O39930); assay: Inhibitory concentration against RNA dependent RNA polymerase Nonstructural protein 5B of hepatitis C virus
Summary of the method: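 Run per an earlier published HCV NS5B RdRp procedure. Compounds were dissolved in DMSO and then transferred into assay buffer. Each was tested in duplicate, and IC50 was taken as the concentration giving 50% inhibition of polymerase activity.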

Sequence of RNA-directed RNA polymerase (O39930 whole entry): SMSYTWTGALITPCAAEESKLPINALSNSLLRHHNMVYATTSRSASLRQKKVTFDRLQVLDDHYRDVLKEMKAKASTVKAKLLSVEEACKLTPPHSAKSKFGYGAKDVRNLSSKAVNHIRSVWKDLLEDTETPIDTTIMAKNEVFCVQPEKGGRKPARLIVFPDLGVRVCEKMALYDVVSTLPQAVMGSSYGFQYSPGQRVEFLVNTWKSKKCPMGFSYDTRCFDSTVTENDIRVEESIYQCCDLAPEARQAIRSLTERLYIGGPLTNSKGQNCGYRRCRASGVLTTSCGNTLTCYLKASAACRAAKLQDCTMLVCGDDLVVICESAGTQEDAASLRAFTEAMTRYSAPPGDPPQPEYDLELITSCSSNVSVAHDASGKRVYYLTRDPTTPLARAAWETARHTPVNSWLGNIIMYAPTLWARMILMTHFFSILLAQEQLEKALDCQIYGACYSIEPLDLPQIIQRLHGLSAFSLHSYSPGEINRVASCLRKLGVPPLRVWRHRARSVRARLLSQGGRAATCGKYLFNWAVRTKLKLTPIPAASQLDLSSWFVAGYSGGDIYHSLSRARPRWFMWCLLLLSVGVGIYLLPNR

Row | Structure (SMILES) | IC50 [µM]
1 | Fc1ccc(-c2nc3ncnc(N4CCCCC4)c3nc2-c2ccc(F)cc2)cc1 | 68
2 | Cc1ccc(CNc2ncnc3nc(-c4ccc(F)cc4)c(-c4ccc(F)cc4)nc23)cc1 | 9.6
3 | O=[N+]([O-])c1ccc(-c2nc3ncnc(O)c3nc2-c2ccccc2)cc1 | 30
4 | CCCCOCCCNc1ncnc2nc(-c3ccc(F)cc3)c(-c3ccc(F)cc3)nc12 | 73
5 | Oc1ncnc2nc(-c3ccccn3)c(-c3ccccn3)nc12 | > 100
6 | c1ccc(-c2nc3ncnc(N4CCCCC4)c3nc2-c2ccccc2)cc1 | > 100
7 | Fc1ccc(CCNc2ncnc3nc(-c4ccc(F)cc4)c(-c4ccc(F)cc4)nc23)cc1 | 26
8 | COc1cccc(-c2nc3ncnc(O)c3nc2-c2cccc(OC)c2)c1 | > 100
9 | CCCC(C)Nc1ncnc2nc(-c3ccc(F)cc3)c(-c3ccc(F)cc3)nc12 (configuration not stated) | 1.5
10 | Oc1ncnc2nc(-c3ccc(F)cc3)c(-c3ccc(F)cc3)nc12 | 0.5
11 | CCCCC(CC)CNc1ncnc2nc(-c3ccc(F)cc3)c(-c3ccc(F)cc3)nc12 (configuration not stated) | 10
12 | CC1CCC(Nc2ncnc3nc(-c4ccc(F)cc4)c(-c4ccc(F)cc4)nc23)CC1 (configuration not stated) | 1.3
13 | CCCCCCNc1ncnc2nc(-c3ccc(F)cc3)c(-c3ccc(F)cc3)nc12 | > 100
14 | c1ccc(-c2nc3ncnc(NC4CCCCCC4)c3nc2-c2ccccc2)cc1 | 29
15 | Fc1ccc(-c2nc3ncnc(NCCc4ccccc4)c3nc2-c2ccc(F)cc2)cc1 | 13
16 | COc1ccccc1CCNc1ncnc2nc(-c3ccc(F)cc3)c(-c3ccc(F)cc3)nc12 | 80
17 | CCCCOCCCNc1ncnc2nc(-c3ccccc3)c(-c3ccccc3)nc12 | 87
18 | CCNc1ncnc2nc(-c3ccccc3)c(-c3ccccc3)nc12 | 16
19 | CCCCCCNc1ncnc2nc(-c3ccccc3)c(-c3ccccc3)nc12 | > 100

Row | Structure (SMILES) | IC50 [µM]
20 | Cc1ccc(CNc2ncnc3nc(-c4ccccc4)c(-c4ccccc4)nc23)cc1 | > 100
21 | COC(=O)C1CCCN1c1ncnc2nc(-c3ccc(F)cc3)c(-c3ccc(F)cc3)nc12 (configuration not stated) | 51
22 | O=c1[nH]cnc2nc3c4ccccc4c4ccccc4c3nc12 | > 100
23 | Fc1ccc(-c2nc3ncnc(NCc4ccco4)c3nc2-c2ccc(F)cc2)cc1 | 2.9
24 | Oc1ncnc2nc(-c3ccccc3)c(-c3ccccc3)nc12 | 15
25 | Fc1ccc(CCNc2ncnc3nc(-c4ccccc4)c(-c4ccccc4)nc23)cc1 | > 100
26 | O=c1[nH]cnc2nc(-c3ccccc3)c(-c3ccc([N+](=O)[O-])cc3)nc12 | 23
27 | Oc1ncnc2nc(-c3ccco3)c(-c3ccco3)nc12 | 58
28 | O=c1[nH]cnc2nc(-c3ccccc3Cl)c(-c3ccccc3Cl)nc12 | > 100
29 | COc1ccc(-c2nc3ncnc(O)c3nc2-c2ccc(OC)cc2)cc1 | > 100
30 | CCNc1ncnc2nc(-c3ccc(F)cc3)c(-c3ccc(F)cc3)nc12 | 2.9
31 | CCCC(C)Nc1ncnc2nc(-c3ccccc3)c(-c3ccccc3)nc12 (configuration not stated) | 6
32 | O=c1[nH]cnc2nc3c(nc12)C1CCCCC31 (configuration not stated) | > 100
33 | CN(C)c1ncnc2nc(-c3ccc(F)cc3)c(-c3ccc(F)cc3)nc12 | 21
34 | O=c1[nH]cnc2nc(-c3ccc(Br)cc3)c(-c3ccc(Br)cc3)nc12 | 30
35 | Fc1ccc(-c2nc3ncnc(NC4CCC4)c3nc2-c2ccc(F)cc2)cc1 | 2.1
36 | Fc1ccc(-c2nc3ncnc(NC4CCCCCC4)c3nc2-c2ccc(F)cc2)cc1 | 3.2
37 | Cc1ccc(-c2nc3ncnc(O)c3nc2-c2ccc(C)cc2)cc1 | > 100
